# Reference: ChEMBL document CHEMBL1128417, “Synthesis and opioid activity of conformationally constrained dynorphin A analogues. 1. Conformational constraint in the "message" sequence” (J Med Chem, 1995)
# Assays:
# Cavia porcellus [1] = species on record: Cavia porcellus; experiment: In vitro inhibition of electrically evoked contractions of the guinea pig ileum (GPI); type: functional
# Summary of the method: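 Guinea pig ileum preparation, electrically stimulated; peptidase inhibitors (10 µM bestatin, 0.3 µM thiorphan) added to the tissue bath 5 min before each experiment. IC50 for inhibition of contractions taken from at least three replicates in tissues from different animals.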
# [2] = biological target: Kappa-type opioid receptor (Cavia porcellus, UniProt P41144); experiment: Compound was evaluated for binding affinity against Opioid receptor kappa 1 using as the radioligand using competition binding assays.
# Mu-type opioid receptor = Mu-type opioid receptor (Rattus norvegicus, UniProt P33535); experiment: Compound was evaluated for binding affinity against Opioid receptor mu 1 of rat forebrain using [3H]DAMGO as the radioligand using competition binding assays.
# [3] = biological target: Delta-type opioid receptor (Rattus norvegicus, UniProt P33533); experiment: Compound was evaluated for binding affinity against delta opioid receptor of rat forebrain using [3H]-DPDPE as the radioligand using competition binding assays.
# Cavia porcellus [4] = species on record: Cavia porcellus; experiment: Relative potency against electrically evoked contractions of the guinea pig ileum(GPI).; type: functional; design: reference not given here
# [5] = biological target: T1, Opioid receptors; mu & delta (Homo sapiens) (UniProt P41143+P35372); experiment: Ki ratio which is the ratio of Ki of k opioid receptor to the Ki of mu opioid receptor to the Ki of delta opioid receptor; 1.3/1/27; type: protein assay
# [6] = biological target: T1, Opioid receptors; mu & delta (Homo sapiens); experiment: Ki ratio which is the ratio of Ki of k opioid receptor to the Ki of mu opioid receptor to the Ki of delta opioid receptor; 1/2.2/47; type: protein assay
# [7] = biological target: T1, Opioid receptors; mu & delta (Homo sapiens); experiment: Ki ratio which is the ratio of Ki of k opioid receptor to the Ki of mu opioid receptor to the Ki of delta opioid receptor; 1/1.3/92; type: protein assay
# [8] = biological target: T1, Opioid receptors; mu & delta (Homo sapiens); experiment: Ki ratio which is the ratio of Ki of k opioid receptor to the Ki of mu opioid receptor to the Ki of delta opioid receptor; 3.6/1/74; type: protein assay
Structure (SMILES),IC50 (Cavia porcellus [1]) [nM],Ki [2] [nM],Ki (Mu-type opioid receptor) [nM],Ki [3] [nM],Relative potency (Cavia porcellus [4]),also measured
CC[C@H](C)[C@H](NC(=O)[C@H](CCCN=C(N)N)NC(=O)[C@H](CCCN=C(N)N)NC(=O)[C@@H]1CNC(=O)C[C@@H](NC(=O)[C@@H](N)Cc2ccc(O)cc2)C(=O)NCC(=O)N[C@@H](Cc2ccccc2)C(=O)N1)C(=O)N[C@@H](CCCN=C(N)N)C(=O)N1CCC[C@H]1C(=O)N[C@@H](CCCCN)C(=O)N[C@@H](CC(C)C)C(=O)N[C@@H](CCCCN)C(N)=O [listing 1 of 2 here],0.16,0.22,0.49,10.2,–,–
CC[C@H](C)[C@H](NC(=O)[C@H](CCCN=C(N)N)NC(=O)[C@H](CCCN=C(N)N)NC(=O)[C@H](CN=C(N(C)C)N(C)C)NC(=O)[C@H](Cc1ccccc1)NC(=O)CNC(=O)[C@@H](CC(=O)O)NC(=O)[C@@H](N)Cc1ccc(O)cc1)C(=O)N[C@@H](CCCN=C(N)N)C(=O)N1CCC[C@H]1C(=O)N[C@@H](CCCCN)C(=O)N[C@@H](CC(C)C)C(=O)N[C@@H](CCCCN)C(N)=O,0.46,0.21,0.16,4.31,48,Ki ratio [5]: mu/kappa/delta
CC[C@H](C)[C@H](NC(=O)[C@H](CCCN=C(N)N)NC(=O)[C@H](CCCN=C(N)N)NC(=O)[C@@H]1CNC(=O)C[C@@H](NC(=O)[C@@H](N)Cc2ccc(O)cc2)C(=O)NCC(=O)N[C@@H](Cc2ccccc2)C(=O)N1)C(=O)N[C@@H](CCCN=C(N)N)C(=O)N1CCC[C@H]1C(=O)N[C@@H](CCCCN)C(=O)N[C@@H](CC(C)C)C(=O)N[C@@H](CCCCN)C(N)=O [listing 2 of 2 here],–,–,–,–,138,–
CC[C@H](C)[C@H](NC(=O)[C@H](CCCN=C(N)N)NC(=O)[C@H](CCCN=C(N)N)NC(=O)[C@H](CC(C)C)NC(=O)[C@H](Cc1ccccc1)NC(=O)CNC(=O)CNC(=O)[C@@H](N)Cc1ccc(O)cc1)C(=O)N[C@@H](CCCN=C(N)N)C(=O)N1CCC[C@H]1C(=O)N[C@@H](CCCCN)C(=O)N[C@@H](CC(C)C)C(=O)N[C@@H](CCCCN)C(N)=O [listing 1 of 2 here],0.22,–,–,–,–,–
CC[C@H](C)[C@H](NC(=O)[C@H](CCCN=C(N)N)NC(=O)[C@H](CCCN=C(N)N)NC(=O)[C@@H]1CNC(=O)C[C@@H](NC(=O)[C@@H](N)Cc2ccc(O)cc2)C(=O)NCC(=O)N[C@@H](Cc2ccccc2)C(=O)N1)C(=O)N[C@@H](CCCN=C(N)N)C(=O)N1CCC[C@@H]1C(=O)N[C@@H](CCCCN)C(=O)N[C@@H](CC(C)C)C(=O)N[C@@H](CCCCN)C(N)=O,–,–,–,–,–,Ki ratio [6]: kappa/mu/delta
CC[C@H](C)[C@H](NC(=O)[C@H](CCCN=C(N)N)NC(=O)[C@H](CCCN=C(N)N)NC(=O)[C@@H]1CCNC(=O)C[C@@H](NC(=O)[C@@H](N)Cc2ccc(O)cc2)C(=O)NCC(=O)N[C@@H](Cc2ccccc2)C(=O)N1)C(=O)N[C@@H](CCCN=C(N)N)C(=O)N1CCC[C@@H]1C(=O)N[C@@H](CCCCN)C(=O)N[C@@H](CC(C)C)C(=O)N[C@@H](CCCCN)C(N)=O,–,–,–,–,–,Ki ratio [7]: kappa/mu/delta
CC[C@H](C)[C@H](NC(=O)[C@H](CCCN=C(N)N)NC(=O)[C@H](CCCN=C(N)N)NC(=O)[C@H](CC(C)C)NC(=O)[C@H](Cc1ccccc1)NC(=O)CNC(=O)CNC(=O)[C@@H](N)Cc1ccc(O)cc1)C(=O)N[C@@H](CCCN=C(N)N)C(=O)N1CCC[C@H]1C(=O)N[C@@H](CCCCN)C(=O)N[C@@H](CC(C)C)C(=O)N[C@@H](CCCCN)C(N)=O [listing 2 of 2 here],–,–,–,–,100,–
CC[C@H](C)[C@H](NC(=O)[C@H](CCCN=C(N)N)NC(=O)[C@H](CCCN=C(N)N)NC(=O)[C@H](CC(C)C)NC(=O)[C@H](Cc1ccccc1)NC(=O)CNC(=O)[C@@H](CC(=O)O)NC(=O)[C@@H](N)Cc1ccc(O)cc1)C(=O)N[C@@H](CCCN=C(N)N)C(=O)N1CCC[C@H]1C(=O)N[C@@H](CCCCN)C(=O)N[C@@H](CC(C)C)C(=O)N[C@@H](CCCCN)C(N)=O [listing 1 of 2 here],0.46,0.45,0.013,0.044,–,–
CC[C@H](C)[C@H](NC(=O)[C@H](CCCN=C(N)N)NC(=O)[C@H](CCCN=C(N)N)NC(=O)[C@H](CC(C)C)NC(=O)[C@H](Cc1ccccc1)NC(=O)CNC(=O)[C@@H](CC(=O)O)NC(=O)[C@@H](N)Cc1ccc(O)cc1)C(=O)N[C@@H](CCCN=C(N)N)C(=O)N1CCC[C@H]1C(=O)N[C@@H](CCCCN)C(=O)N[C@@H](CC(C)C)C(=O)N[C@@H](CCCCN)C(N)=O [listing 2 of 2 here],–,–,–,–,32,–
CC[C@H](C)[C@H](NC(=O)[C@H](CCCN=C(N)N)NC(=O)[C@H](CCCN=C(N)N)NC(=O)[C@H](CCCN=C(N(C)C)N(C)C)NC(=O)[C@H](Cc1ccccc1)NC(=O)CNC(=O)[C@@H](CC(=O)O)NC(=O)[C@@H](N)Cc1ccc(O)cc1)C(=O)N[C@@H](CCCN=C(N)N)C(=O)N1CCC[C@H]1C(=O)N[C@@H](CCCCN)C(=O)N[C@@H](CC(C)C)C(=O)N[C@@H](CCCCN)C(N)=O,1.78,0.36,0.28,14.2,12,–
CC[C@H](C)[C@H](NC(=O)[C@H](CCCN=C(N)N)NC(=O)[C@H](CCCN=C(N)N)NC(=O)[C@@H]1CCNC(=O)C[C@@H](NC(=O)[C@@H](N)Cc2ccc(O)cc2)C(=O)NCC(=O)N[C@@H](Cc2ccccc2)C(=O)N1)C(=O)N[C@@H](CCCN=C(N)N)C(=O)N1CCC[C@H]1C(=O)N[C@@H](CCCCN)C(=O)N[C@@H](CC(C)C)C(=O)N[C@@H](CCCCN)C(N)=O [listing 1 of 2 here],0.23,0.13,0.17,12,–,–
CC[C@H](C)[C@H](NC(=O)[C@H](CCCN=C(N)N)NC(=O)[C@H](CCCN=C(N)N)NC(=O)[C@H](CCN=C(N(C)C)N(C)C)NC(=O)[C@H](Cc1ccccc1)NC(=O)CNC(=O)[C@@H](CC(=O)O)NC(=O)[C@@H](N)Cc1ccc(O)cc1)C(=O)N[C@@H](CCCN=C(N)N)C(=O)N1CCC[C@H]1C(=O)N[C@@H](CCCCN)C(=O)N[C@@H](CC(C)C)C(=O)N[C@@H](CCCCN)C(N)=O,0.18,0.14,0.32,7.52,122,–
CC[C@H](C)[C@H](NC(=O)[C@H](CCCN=C(N)N)NC(=O)[C@H](CCCN=C(N)N)NC(=O)[C@@H]1CCCNC(=O)C[C@@H](NC(=O)[C@@H](N)Cc2ccc(O)cc2)C(=O)NCC(=O)N[C@@H](Cc2ccccc2)C(=O)N1)C(=O)N[C@@H](CCCN=C(N)N)C(=O)N1CCC[C@H]1C(=O)N[C@@H](CCCCN)C(=O)N[C@@H](CC(C)C)C(=O)N[C@@H](CCCCN)C(N)=O,0.4,0.68,0.19,14.1,55,Ki ratio [8]: mu/kappa/delta
CC[C@H](C)[C@H](NC(=O)[C@H](CCCN=C(N)N)NC(=O)[C@H](CCCN=C(N)N)NC(=O)[C@@H]1CCNC(=O)C[C@@H](NC(=O)[C@@H](N)Cc2ccc(O)cc2)C(=O)NCC(=O)N[C@@H](Cc2ccccc2)C(=O)N1)C(=O)N[C@@H](CCCN=C(N)N)C(=O)N1CCC[C@H]1C(=O)N[C@@H](CCCCN)C(=O)N[C@@H](CC(C)C)C(=O)N[C@@H](CCCCN)C(N)=O [listing 2 of 2 here],–,–,–,–,96,–
